Experimental findings from ChEMBL document CHEMBL3797202, “Novel Oxindole Sulfonamides and Sulfamides: EPZ031686, the First Orally Bioavailable Small Molecule SMYD3 Inhibitor” (ACS Med Chem Lett, 2016) are described below.

The target in series [1] is Protein arginine N-methyltransferase 3 (Homo sapiens) (UniProt O60678). The experiment in a line: Inhibition of PRMT3 (unknown origin) at 10 uM relative to control.
For series [2], the target named is T1, Histone-lysine N-methyltransferase SETD7 (Homo sapiens) (UniProt Q8WTS6).
T1 sequence (whole entry): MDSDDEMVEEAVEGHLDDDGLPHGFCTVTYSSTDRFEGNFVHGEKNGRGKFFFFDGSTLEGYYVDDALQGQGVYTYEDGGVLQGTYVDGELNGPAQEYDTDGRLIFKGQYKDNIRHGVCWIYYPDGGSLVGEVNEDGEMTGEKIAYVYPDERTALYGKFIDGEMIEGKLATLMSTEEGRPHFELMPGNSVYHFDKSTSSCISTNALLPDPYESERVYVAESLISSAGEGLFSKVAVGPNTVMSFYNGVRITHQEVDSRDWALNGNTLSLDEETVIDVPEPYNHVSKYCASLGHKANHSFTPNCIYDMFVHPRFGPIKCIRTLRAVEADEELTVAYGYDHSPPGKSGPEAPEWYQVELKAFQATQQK
The experiment in a line: Inhibition of SETD7 (unknown origin) at 10 uM relative to control.

Series [3] in a line: Apparent permeability in human Caco2 cells at 10 uM incubated for 120 mins by LC-MS/MS analysis. It counts as ADME, cell-based. Conditions: Caco-2. A digest of the protocol:
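Caco-2 cell monolayers; permeability measured in the apical-to-basolateral direction, with an efflux ratio also determined.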

A short description of series [4]: Intrinsic clearance in CD1 mouse liver microsomes at 1 uM incubated for 5 to 45 mins by LC-MS/MS analysis in presence of NADPH. It counts as ADME. Conditions: read-out: CLH. A digest of the protocol: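 Mouse liver microsomal incubations; clearance scaled from microsomal data and reported as a mean value.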
For series [5], the target named is Histone-lysine N-methyltransferase, H3 lysine-79 specific (Homo sapiens) (UniProt Q8TEK3). The experiment in a line: Inhibition of DOT1L (unknown origin) at 10 uM relative to control.
The target of series [6] is Protein arginine N-methyltransferase 6 (Homo sapiens) (UniProt Q96LA8). The experiment in a line: Inhibition of PRMT6 (unknown origin) at 10 uM relative to control.
Sequence of Protein arginine N-methyltransferase 6 (Homo sapiens) (Q96LA8 whole entry, looked up): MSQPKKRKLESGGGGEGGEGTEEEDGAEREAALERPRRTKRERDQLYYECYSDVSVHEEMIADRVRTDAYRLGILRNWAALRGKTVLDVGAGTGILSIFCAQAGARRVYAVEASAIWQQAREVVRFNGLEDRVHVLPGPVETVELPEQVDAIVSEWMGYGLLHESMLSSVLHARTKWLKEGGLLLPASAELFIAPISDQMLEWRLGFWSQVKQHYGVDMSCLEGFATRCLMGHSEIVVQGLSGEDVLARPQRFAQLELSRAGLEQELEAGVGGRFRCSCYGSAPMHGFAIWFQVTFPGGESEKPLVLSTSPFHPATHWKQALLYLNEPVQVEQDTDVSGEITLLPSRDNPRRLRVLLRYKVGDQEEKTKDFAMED
Series [7] deals with T2, Histone-lysine N-methyltransferase EHMT2 (Homo sapiens) (UniProt Q96KQ7).
T2 sequence (whole entry): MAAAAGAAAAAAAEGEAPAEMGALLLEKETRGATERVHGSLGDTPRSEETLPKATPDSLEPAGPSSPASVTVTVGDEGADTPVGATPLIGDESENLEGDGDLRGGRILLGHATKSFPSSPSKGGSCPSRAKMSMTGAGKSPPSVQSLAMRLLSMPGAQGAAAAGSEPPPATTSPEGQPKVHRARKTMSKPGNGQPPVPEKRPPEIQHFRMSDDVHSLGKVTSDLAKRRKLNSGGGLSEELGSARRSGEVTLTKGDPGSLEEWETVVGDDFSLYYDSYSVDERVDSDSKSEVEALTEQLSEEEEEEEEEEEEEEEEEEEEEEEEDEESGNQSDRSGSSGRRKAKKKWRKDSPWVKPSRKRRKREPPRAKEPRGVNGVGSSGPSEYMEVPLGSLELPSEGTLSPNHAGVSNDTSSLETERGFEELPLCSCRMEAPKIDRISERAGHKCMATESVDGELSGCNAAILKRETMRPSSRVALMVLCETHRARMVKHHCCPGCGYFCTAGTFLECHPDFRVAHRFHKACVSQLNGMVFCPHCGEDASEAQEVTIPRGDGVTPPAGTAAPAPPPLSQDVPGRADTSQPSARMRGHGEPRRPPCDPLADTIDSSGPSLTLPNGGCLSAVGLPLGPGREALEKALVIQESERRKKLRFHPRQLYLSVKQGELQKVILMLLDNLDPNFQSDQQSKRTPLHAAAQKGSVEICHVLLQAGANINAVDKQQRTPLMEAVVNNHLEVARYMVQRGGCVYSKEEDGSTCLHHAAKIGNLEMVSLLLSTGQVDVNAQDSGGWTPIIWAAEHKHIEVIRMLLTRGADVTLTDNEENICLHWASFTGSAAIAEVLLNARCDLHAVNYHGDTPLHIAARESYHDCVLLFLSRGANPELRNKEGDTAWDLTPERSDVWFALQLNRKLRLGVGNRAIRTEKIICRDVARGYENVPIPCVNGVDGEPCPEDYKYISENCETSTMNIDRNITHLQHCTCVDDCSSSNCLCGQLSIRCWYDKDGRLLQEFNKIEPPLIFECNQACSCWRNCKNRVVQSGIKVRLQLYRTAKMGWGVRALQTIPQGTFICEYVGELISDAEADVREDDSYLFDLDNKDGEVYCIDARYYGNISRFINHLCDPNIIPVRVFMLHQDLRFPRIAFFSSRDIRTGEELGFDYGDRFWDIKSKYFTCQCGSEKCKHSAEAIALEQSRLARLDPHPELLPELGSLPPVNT
The experiment in a line: Inhibition of EHMT2 (unknown origin) at 10 uM relative to control.

Series [8] addresses Protein arginine N-methyltransferase 8 (Homo sapiens) (UniProt Q9NR22). The series can be described thus: Inhibition of PRMT8 (unknown origin) at 10 uM relative to control.
In series [9] the target is Histone-lysine N-methyltransferase, H3 lysine-36 specific (Homo sapiens) (UniProt Q96L73). The series can be described thus: Inhibition of NSD1 (unknown origin) at 10 uM relative to control.
Sequence of Histone-lysine N-methyltransferase, H3 lysine-36 specific (Homo sapiens) (Q96L73 whole entry): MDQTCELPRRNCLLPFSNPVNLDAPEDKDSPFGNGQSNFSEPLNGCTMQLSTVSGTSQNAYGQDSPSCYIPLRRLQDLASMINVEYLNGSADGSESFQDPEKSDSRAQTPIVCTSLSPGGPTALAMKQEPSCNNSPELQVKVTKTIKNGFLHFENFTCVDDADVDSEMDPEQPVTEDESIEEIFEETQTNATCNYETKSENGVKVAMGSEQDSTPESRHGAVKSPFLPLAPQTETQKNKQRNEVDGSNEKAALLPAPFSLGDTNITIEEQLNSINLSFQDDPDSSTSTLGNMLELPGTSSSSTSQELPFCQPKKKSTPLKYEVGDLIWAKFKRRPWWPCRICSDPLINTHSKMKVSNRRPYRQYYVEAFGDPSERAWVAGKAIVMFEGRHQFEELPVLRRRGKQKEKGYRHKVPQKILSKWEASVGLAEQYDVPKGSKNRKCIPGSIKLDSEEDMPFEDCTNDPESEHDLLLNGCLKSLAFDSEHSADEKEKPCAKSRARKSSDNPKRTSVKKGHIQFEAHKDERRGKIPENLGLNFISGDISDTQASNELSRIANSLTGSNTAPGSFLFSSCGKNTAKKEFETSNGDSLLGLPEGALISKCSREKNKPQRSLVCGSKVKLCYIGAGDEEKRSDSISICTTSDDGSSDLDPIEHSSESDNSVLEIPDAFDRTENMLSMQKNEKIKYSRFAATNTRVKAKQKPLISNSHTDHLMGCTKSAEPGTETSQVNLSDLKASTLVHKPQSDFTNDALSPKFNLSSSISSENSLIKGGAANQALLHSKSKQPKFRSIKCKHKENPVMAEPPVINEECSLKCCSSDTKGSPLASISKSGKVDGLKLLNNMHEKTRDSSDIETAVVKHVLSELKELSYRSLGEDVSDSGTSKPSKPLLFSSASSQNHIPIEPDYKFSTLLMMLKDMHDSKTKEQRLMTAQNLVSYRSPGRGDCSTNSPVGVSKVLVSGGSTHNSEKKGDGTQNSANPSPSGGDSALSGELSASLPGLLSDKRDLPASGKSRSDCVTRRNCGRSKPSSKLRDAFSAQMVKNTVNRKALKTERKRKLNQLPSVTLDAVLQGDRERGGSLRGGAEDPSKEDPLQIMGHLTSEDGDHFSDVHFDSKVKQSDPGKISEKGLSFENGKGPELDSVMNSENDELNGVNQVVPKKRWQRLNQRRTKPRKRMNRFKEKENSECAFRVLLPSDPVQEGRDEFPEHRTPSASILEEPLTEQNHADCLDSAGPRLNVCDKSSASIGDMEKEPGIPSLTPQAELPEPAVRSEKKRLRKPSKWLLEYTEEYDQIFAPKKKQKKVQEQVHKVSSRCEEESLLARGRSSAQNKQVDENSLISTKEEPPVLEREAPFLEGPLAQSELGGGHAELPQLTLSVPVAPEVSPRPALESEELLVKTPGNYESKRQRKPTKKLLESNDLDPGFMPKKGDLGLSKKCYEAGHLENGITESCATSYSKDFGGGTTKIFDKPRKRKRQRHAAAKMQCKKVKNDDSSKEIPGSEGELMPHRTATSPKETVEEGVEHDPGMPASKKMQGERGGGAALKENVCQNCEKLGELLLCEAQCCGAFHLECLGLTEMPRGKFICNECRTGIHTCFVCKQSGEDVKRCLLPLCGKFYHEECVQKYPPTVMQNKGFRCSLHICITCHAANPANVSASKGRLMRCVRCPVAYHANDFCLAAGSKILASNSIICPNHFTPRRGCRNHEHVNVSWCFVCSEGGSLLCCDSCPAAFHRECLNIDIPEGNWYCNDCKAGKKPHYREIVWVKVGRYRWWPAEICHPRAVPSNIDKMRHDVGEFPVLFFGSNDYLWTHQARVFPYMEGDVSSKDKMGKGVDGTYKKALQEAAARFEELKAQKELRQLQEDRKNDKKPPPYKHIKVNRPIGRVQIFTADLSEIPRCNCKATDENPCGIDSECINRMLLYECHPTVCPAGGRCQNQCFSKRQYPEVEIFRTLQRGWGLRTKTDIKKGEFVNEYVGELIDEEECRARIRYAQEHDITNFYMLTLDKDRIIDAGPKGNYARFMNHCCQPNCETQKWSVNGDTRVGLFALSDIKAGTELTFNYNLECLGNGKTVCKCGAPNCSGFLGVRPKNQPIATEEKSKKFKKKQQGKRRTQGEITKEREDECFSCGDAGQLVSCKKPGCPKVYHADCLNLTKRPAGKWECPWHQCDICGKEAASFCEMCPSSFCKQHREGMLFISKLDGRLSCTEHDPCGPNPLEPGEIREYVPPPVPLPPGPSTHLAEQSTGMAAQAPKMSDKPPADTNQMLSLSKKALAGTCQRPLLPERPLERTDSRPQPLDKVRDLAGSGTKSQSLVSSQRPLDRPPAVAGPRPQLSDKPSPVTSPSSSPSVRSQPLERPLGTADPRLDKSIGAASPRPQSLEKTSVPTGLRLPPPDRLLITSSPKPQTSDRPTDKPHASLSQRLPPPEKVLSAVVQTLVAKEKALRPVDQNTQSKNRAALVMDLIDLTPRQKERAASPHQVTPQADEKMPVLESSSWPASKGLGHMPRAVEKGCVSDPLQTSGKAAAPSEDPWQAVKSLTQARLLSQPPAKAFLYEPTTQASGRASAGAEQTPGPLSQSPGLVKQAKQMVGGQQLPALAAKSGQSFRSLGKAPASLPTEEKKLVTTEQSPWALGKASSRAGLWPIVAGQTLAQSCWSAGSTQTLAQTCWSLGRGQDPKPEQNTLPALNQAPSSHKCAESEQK
Series [10] deals with N-lysine methyltransferase SMYD2 (Homo sapiens, UniProt Q9NRG4). The experiment in a line: Inhibition of SMYD2 (unknown origin).
Sequence of N-lysine methyltransferase SMYD2 (Q9NRG4 whole entry): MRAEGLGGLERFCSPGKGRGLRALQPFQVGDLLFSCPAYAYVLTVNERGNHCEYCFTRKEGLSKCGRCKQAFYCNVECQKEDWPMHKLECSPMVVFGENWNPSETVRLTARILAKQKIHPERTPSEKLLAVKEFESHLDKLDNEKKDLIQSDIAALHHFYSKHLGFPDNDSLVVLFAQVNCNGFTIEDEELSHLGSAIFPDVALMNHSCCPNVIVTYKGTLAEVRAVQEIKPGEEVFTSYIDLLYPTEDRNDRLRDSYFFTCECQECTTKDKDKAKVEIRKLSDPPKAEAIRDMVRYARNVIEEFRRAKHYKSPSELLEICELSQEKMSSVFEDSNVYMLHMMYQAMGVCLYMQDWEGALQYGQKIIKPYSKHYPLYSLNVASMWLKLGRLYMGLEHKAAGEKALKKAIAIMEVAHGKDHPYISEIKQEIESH
The target of series [11] is Histone-lysine N-methyltransferase PRDM9 (Homo sapiens) (UniProt Q9NQV7). The experiment in a line: Inhibition of PRDM9 (unknown origin) at 10 uM relative to control.
Sequence of Histone-lysine N-methyltransferase PRDM9 (Homo sapiens) (Q9NQV7 whole entry): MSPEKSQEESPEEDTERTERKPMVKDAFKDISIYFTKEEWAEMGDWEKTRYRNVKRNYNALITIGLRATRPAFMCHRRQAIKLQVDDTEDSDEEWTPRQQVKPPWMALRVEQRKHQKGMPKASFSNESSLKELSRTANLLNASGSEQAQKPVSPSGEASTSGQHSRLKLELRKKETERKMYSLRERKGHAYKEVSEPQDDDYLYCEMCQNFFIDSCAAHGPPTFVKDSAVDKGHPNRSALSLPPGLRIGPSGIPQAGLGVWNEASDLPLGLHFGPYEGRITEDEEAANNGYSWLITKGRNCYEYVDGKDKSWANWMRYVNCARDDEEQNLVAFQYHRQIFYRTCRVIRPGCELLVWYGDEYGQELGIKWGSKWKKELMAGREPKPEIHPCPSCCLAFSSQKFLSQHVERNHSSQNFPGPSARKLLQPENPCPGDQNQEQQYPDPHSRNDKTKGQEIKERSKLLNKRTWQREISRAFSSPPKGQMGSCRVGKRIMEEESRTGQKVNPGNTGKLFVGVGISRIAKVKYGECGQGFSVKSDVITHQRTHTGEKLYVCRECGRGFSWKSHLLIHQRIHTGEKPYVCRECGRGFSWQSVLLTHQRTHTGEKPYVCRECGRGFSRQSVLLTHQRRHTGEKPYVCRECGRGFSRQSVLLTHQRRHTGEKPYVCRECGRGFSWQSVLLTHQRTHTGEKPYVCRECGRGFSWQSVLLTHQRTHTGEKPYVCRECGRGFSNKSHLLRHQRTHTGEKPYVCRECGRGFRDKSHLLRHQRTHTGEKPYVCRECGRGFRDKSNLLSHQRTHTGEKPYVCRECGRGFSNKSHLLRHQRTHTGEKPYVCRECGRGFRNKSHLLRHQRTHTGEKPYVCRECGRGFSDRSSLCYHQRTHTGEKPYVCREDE
For series [12], the target named is T3, Histone-lysine N-methyltransferase SUV39H1 (Homo sapiens) (UniProt O43463).
T3 sequence (whole entry): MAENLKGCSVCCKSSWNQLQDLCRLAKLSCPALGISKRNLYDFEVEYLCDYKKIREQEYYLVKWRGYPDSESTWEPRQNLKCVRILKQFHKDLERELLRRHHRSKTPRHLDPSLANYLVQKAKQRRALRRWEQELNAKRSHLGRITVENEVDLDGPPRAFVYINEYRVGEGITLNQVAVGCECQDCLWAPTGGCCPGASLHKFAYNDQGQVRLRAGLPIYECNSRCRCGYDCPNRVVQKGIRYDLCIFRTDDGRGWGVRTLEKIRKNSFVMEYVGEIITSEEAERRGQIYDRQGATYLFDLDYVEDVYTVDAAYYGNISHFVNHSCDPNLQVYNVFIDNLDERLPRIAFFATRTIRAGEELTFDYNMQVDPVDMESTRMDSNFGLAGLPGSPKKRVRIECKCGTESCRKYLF
The series can be described thus: Inhibition of SUV39H1 (unknown origin) at 10 uM relative to control.

Where only a bound is given, the exact number is not on record here.

Sequence of Protein arginine N-methyltransferase 8 (Homo sapiens) (Q9NR22 2-394 limits assumed): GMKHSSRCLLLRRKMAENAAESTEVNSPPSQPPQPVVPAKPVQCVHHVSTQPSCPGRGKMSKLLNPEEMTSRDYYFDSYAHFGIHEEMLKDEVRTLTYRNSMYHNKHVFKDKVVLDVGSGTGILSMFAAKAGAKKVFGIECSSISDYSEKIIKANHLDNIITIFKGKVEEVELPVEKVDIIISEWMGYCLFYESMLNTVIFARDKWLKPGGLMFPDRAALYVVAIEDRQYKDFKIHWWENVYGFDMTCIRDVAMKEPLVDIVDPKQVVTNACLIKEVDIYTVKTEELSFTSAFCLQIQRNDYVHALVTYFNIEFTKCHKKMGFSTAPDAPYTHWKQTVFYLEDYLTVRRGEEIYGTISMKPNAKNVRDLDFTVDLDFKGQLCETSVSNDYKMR

As for `O=C1Cc2cc(C(=O)N[C@H]3C[C@H]4CC[C@@H](C3)N4S(=O)(=O)N3CCC(NCc4ccccc4)CC3)c(Cl)cc2N1`, the inhibition in [1], in series [2], in series [5], in series [6], in series [7] and in series [8] was < 30% each time. Further, the inhibition in series [9], in [11] and in series [12] was < 30% each time. In addition, the Papp at 2 h, 10 µM in series [3] turned out to be 3.4 nm/s. The CLint scaled at 1 µM in series [4] is 2.04 L/h/kg. Moreover, the IC50 in series [10] was > 50 µM.

Take `O=C1Cc2cc(C(=O)N[C@H]3C[C@H]4CC[C@@H](C3)N4S(=O)(=O)CC3CCN(CCCC(F)(F)F)CC3)c(Cl)cc2N1`: the inhibition in [1], in series [2], in [5], in series [6], in [7] and in series [8] was < 30% throughout. For the same compound, the inhibition in series [9], in [11] and in series [12] was < 30% in each case. Moreover, in [3], the Papp at 2 h, 10 µM turned out to be 6.4 nm/s. Besides, the CLint scaled at 1 µM in series [4] came out at 1.44 L/h/kg. In series [10], the IC50 was > 50 µM.
